In experiment [1] the test system is HGC-27. Put plainly: Cytotoxicity against human HGC27 cells assessed as inhibition of cell viability after 48 hrs by MTT assay. It counts as functional, cell-based. Conditions: HGC-27, 48 h. The essentials: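 Cells were seeded at 2.5‒5 x 10^3 per well in DMEM or RPMI with 10% FBS and grown 24 h at 37 °C under CO2. Compounds diluted in medium were added alongside vehicle control for 48 h. MTT (0.5 mg/mL) was added for 4 h, formazan dissolved in DMSO and absorbance read at 570 nm. IC50 is the concentration giving 50% loss of viability; mean ± SD of three experiments, each in triplicate.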

The test system of experiment [2] is PC-3. Put plainly: Potency index, ratio of curcumin IC50 to test compound IC50 for human PC3 cells. It is filed as functional.
Experiment [3] is filed under the species Sus scrofa. Put plainly: Inhibition of tubulin polymerization in porcine brain at 10 uM after 60 mins by fluorescence assay relative to control. The essentials:
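Cell-free kit assay using porcine brain tubulin (2 mg/mL) in 80 mM PIPES pH 6.9 with 2.0 mM MgCl2, 0.5 mM EGTA, 1.0 mM GTP and glycerol; compound at 10 µM final, nocodazole as positive control. Polymerization tracked over time as fluorescence of a reporter incorporated into microtubules (ex 360 nm, em 440 nm), with inhibition relative to control.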

Experiment [4] relates to PC-3. Kind of experiment: Cell cycle arrest in human PC3 cells assessed as accumulation at S phase at 1 uM after 24 hrs by propidium iodide staining-based flow cytometric method (reference value: 8.08%). It is filed as functional.
Experiment [5] has as its system PC-3. Put plainly: Cell cycle arrest in human PC3 cells assessed as accumulation at S phase at 2 uM after 24 hrs by propidium iodide staining-based flow cytometric method (reference value: 8.08%). It is filed as functional. In general terms: Flow cytometry measures light scatter and fluorescence of single cells or particles in a stream.
Experiment [6] concerns PC-3. Kind of experiment: Induction of apoptosis in human PC3 cells assessed as destructive fragmentation of nuclei at 2 uM after 48 hrs by acridine orange/ethidium bromide staining-based fluorescence inverted microscopic method. It counts as functional, cell-based. In a few lines: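 PC-3 cells (25000/well) grown 24 h, then exposed 48 h to 0.5, 1 or 2 µM with DMSO control. After PBS wash, stained with acridine orange and ethidium bromide (10 µg/mL each) and imaged at once by fluorescence inverted microscopy (ex 488 nm, em 530 nm, 200x).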

Experiment [7] has as its system PC-3. Put plainly: Induction of apoptosis in human PC3 cells assessed as late apoptotic cells at 4 uM after 24 hrs by FITC-annexin V/propidium iodide staining-based flow cytometric method (reference value: 5.75%). It counts as functional.
The test system of experiment [8] is PC-3. Put plainly: Induction of apoptosis in human PC3 cells assessed as nuclei condensation at 1 to 2 uM after 48 hrs by DAPI staining-based fluorescence microscopic method. It counts as functional, cell-based. The essentials:
(§1)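 PC-3 cells (25000/well) adhered overnight, then treated 48 h at 1 or 2 µM. After PBS wash, fixed 20 min in 4% neutral buffered formalin, permeabilized 5 min with 0.2% Triton X, and stained 10 min at room temperature with DAPI (1 µg/mL). Nuclei viewed by fluorescence microscopy (ex 350 nm, em 460 nm, 200x).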

Experiment [9] deals with PC-3. Kind of experiment: Induction of apoptosis in human PC3 cells assessed as nuclei fragmentation at 1 to 2 uM after 48 hrs by DAPI staining-based fluorescence microscopic method. It is filed as functional, cell-based. The essentials: as §1
The test system of experiment [10] is PC-3. Put plainly: Induction of mitochondrial membrane depolarization in human PC3 cells at 2 uM after 24 hrs by JC1 staining-based flow cytometric method (reference value: 11.9%). It counts as functional.
Experiment [11] concerns PC-3. Put plainly: Induction of mitochondrial membrane depolarization in human PC3 cells at 4 uM after 24 hrs by JC1 staining-based flow cytometric method (reference value: 11.9%). It counts as functional.

The text below walks through data of ChEMBL document CHEMBL4251576, “Synthesis and biological evaluation of curcumin inspired imidazo[1,2-a]pyridine analogues as tubulin polymerization inhibitors” (Eur J Med Chem, 2018).

SMILES strings stand for the structures. Calls of active or inactive are those of the source. The calls are words filed in the database; no cut-off is given here.

What is called IC50 is the concentration that inhibits the measured activity by half. As usually defined, the inhibition is the percentage by which the read-out fell short of the control. Read a high inhibition as a strong effect. As to `COc1cc(OC)c(/C=C/C(=O)/C=C/c2nc3ccccn3c2-c2ccc(F)c(F)c2)c(OC)c1`, the IC50 in experiment [1] is 2210 nM. Further, the “Ratio IC50” value in experiment [2] came to 8.9. This molecule gave an inhibition in [3] of 51.8%. The Activity in [4] was 9.97%; in [5] it was 0.76%; in experiment [7], 48.34%; in experiment [10], 23.67%; in experiment [11], 52.3%. The outcome in experiment [6], in experiment [8] and in experiment [9] was Active.
